# Assay results reported in the M2OR odorant receptor database.
# Biological target: T1, OR5B17 (Homo sapiens) (UniProt Q8NGF7)
# T1 sequence (whole entry): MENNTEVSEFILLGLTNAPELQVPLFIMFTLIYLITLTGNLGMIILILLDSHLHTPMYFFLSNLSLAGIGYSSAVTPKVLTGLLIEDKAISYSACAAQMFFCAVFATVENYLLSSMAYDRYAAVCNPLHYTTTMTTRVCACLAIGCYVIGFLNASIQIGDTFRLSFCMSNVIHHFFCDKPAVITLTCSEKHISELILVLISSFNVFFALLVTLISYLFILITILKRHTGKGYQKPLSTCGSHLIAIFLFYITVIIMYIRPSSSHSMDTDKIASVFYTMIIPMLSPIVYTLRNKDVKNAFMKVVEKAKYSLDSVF
# Conditions: stereoisomer not certain
# In short: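 Assay methods differ from source to source, frequently being transient luciferase assays in mammalian cell lines. For each receptor–molecule pair, the label responsive (active) applies when the original authors judged the measured signal statistically different from baseline, and non-responsive (inactive) applies otherwise.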
row,SMILES,odorant receptor agonist call
1,CCOC(=O)CC1(C)OCCO1,inactive
2,CCCC(C)C(=O)OCC (stereo unspecified),inactive
3,OCc1ccccc1,inactive
4,CC(=O)OCc1ccccc1,inactive
5,CCc1ccc(CC(C)(C)C=O)cc1,active
6,CC1CC(C)(c2ccccc2)CO1 (stereo unspecified),inactive
7,COc1ccc(C)cc1,inactive
8,COC1CC2CC1C1CC(C=O)CC21 (stereo unspecified),inactive
9,CC(C)=CCCC(C)=CCO,inactive
10,CC(=O)C=CC1=C(C)CCCC1(C)C,inactive
11,C=CC(C)(O)CCC=C(C)CCC=C(C)C (stereo unspecified),inactive
12,CC1=CCC2CC1C2(C)C (stereo unspecified),inactive
13,Cc1occc(=O)c1OC(=O)C(C)C,inactive
14,CC(C)=CCCC(C)CC=O (stereo unspecified),inactive
15,Cc1ccc(C(C)C)cc1O,inactive
16,CC=CC(=O)C1C(C)=CCCC1(C)C (stereo unspecified),inactive
17,CCC=C(C)C(O)CCCCC (stereo unspecified),inactive
18,CCCCCC1COCCC1OC(C)=O (stereo unspecified),inactive
19,CC(C)(C)C1CCCCC1OCCCCO (stereo unspecified),inactive
20,CC(CC=O)c1ccc(C(C)(C)C)cc1 (stereo unspecified),inactive
21,CCCCCC1C(=O)CCC1CC(=O)OC (stereo unspecified),inactive
